Converted amounts (≈) assume the structure as drawn.
Experiments:
Staphylococcus aureus = assay: Antibacterial activity against Staphylococcus aureus ATCC 29213 after 20 hrs by two fold dilution method; type: functional; conditions: ATCC 29213, 20 h
Outline: (§1)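 Twofold agar dilution in Mueller–Hinton agar. Compounds were dissolved in DMSO and diluted into the medium at final 128–1 µg/mL. The inoculum was 10^4 CFU/plate, and a medium-plus-DMSO plate served as negative control. Plates were incubated at 35 °C for 20 h. MIC was taken as the lowest concentration giving complete growth inhibition. Experiments were run three times.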

Bacillus subtilis = assay: Antibacterial activity against Bacillus subtilis MTCC 121 after 20 hrs by two fold dilution method; type: functional; conditions: MTCC 121, 20 h; outline: as §1
Streptococcus mutans = assay: Antibacterial activity against Streptococcus mutans MTCC 890 after 20 hrs by two fold dilution method; type: functional; conditions: MTCC 890, 20 h; outline: as §1
Escherichia coli = assay: Antibacterial activity against Escherichia coli ATCC 25922 after 20 hrs by two fold dilution method; type: functional; conditions: ATCC 25922, 20 h; outline: as §1
Salmonella typhi = assay: Antibacterial activity against Salmonella typhi MTCC 733 after 20 hrs by two fold dilution method; type: functional, Salmonella enterica subsp. enterica serovar Typhi; conditions: Salmonella enterica, MTCC 733, 20 h
Outline: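 Twofold agar dilution in Mueller–Hinton agar. Compounds dissolved in DMSO and diluted into medium to final 128–1 µg/mL; medium with DMSO at the same dilution as negative control. Inoculum 10^4 CFU/plate; incubated 35 °C for 20 h. MIC taken as lowest concentration giving complete growth inhibition, in µg/mL. Ampicillin and ciprofloxacin as references; three independent experiments.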

Candida albicans = assay: Antifungal activity against Candida albicans MTCC 1637 at 300 ug/disk after 7 days by disk diffusion method; type: functional; conditions: MTCC 1637, 168 h, read-out: IZ
Outline: (§2)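 Disc diffusion on Mueller–Hinton agar seeded with a standardized suspension, following NCCLS. Sterile 6 mm paper discs held 300 µg of test compound, amphotericin B at 10 µg as reference, or DMSO alone as negative control. Plates were incubated at 28 ± 2 °C for 7 days. Inhibition zone diameters (mm) were measured in triplicate and scored as 10–15, 16–21 or 22–28 mm.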

Aspergillus niger = assay: Antifungal activity against Aspergillus niger at 300 ug/disk after 7 days by disk diffusion method; type: functional; conditions: 168 h, read-out: IZ; outline: as §2
Aspergillus flavus = assay: Antifungal activity against Aspergillus flavus at 300 ug/disk after 7 days by disk diffusion method; type: functional; conditions: 168 h, read-out: IZ; outline: as §2
Pseudomonas aeruginosa = assay: Antibacterial activity against Pseudomonas aeruginosa MTCC 741 after 20 hrs by two fold dilution method; type: functional; conditions: MTCC 741, 20 h; outline: as §1

SMILES: Cc1nc2ccccc2n1Cc1nnc(CCl)o1
- MIC (Staphylococcus aureus): 16 µg/mL (≈ 60.9 µM)
- MIC (Bacillus subtilis): 16 µg/mL (≈ 60.9 µM)
- MIC (Streptococcus mutans): 32 µg/mL (≈ 122 µM)
- MIC (Escherichia coli): 16 µg/mL (≈ 60.9 µM)
- MIC (Salmonella typhi): > 128 µg/mL
- zone of inhibition at 300 µg/disc (Candida albicans): 10 mm
- zone of inhibition at 300 µg/disc (Aspergillus niger): 16 mm
- zone of inhibition at 300 µg/disc (Aspergillus flavus): 10 mm

SMILES: Cc1nc2ccccc2n1Cc1nnc(-c2ccccc2)o1
- MIC (Staphylococcus aureus): 8 µg/mL (≈ 27.6 µM)
- MIC (Bacillus subtilis): 8 µg/mL (≈ 27.6 µM)
- MIC (Streptococcus mutans): 8 µg/mL (≈ 27.6 µM)
- MIC (Escherichia coli): 32 µg/mL (≈ 110 µM)
- MIC (Salmonella typhi): 64 µg/mL (≈ 220 µM)

SMILES: Clc1ccc(-c2nnc(Cn3cnc4ccccc43)o2)cc1
- MIC (Staphylococcus aureus): 32 µg/mL (≈ 103 µM)
- MIC (Bacillus subtilis): 32 µg/mL (≈ 103 µM)
- MIC (Streptococcus mutans): 16 µg/mL (≈ 51.5 µM)
- MIC (Escherichia coli): 32 µg/mL (≈ 103 µM)

SMILES: Cc1nc2ccccc2n1Cc1nnc(CCCl)o1
- MIC (Staphylococcus aureus): 4 µg/mL (≈ 14.5 µM)
- MIC (Bacillus subtilis): 8 µg/mL (≈ 28.9 µM)
- MIC (Streptococcus mutans): 8 µg/mL (≈ 28.9 µM)
- MIC (Escherichia coli): 32 µg/mL (≈ 116 µM)
- MIC (Salmonella typhi): 16 µg/mL (≈ 57.8 µM)
- zone of inhibition at 300 µg/disc (Candida albicans): 16 mm
- zone of inhibition at 300 µg/disc (Aspergillus niger): 10 mm
- zone of inhibition at 300 µg/disc (Aspergillus flavus): 10 mm

SMILES: Oc1ccc(-c2nnc(Cn3cnc4ccccc43)o2)cc1
- MIC (Bacillus subtilis): 16 µg/mL (≈ 54.7 µM)
- MIC (Streptococcus mutans): 32 µg/mL (≈ 109 µM)
- MIC (Escherichia coli): 32 µg/mL (≈ 109 µM)
- MIC (Pseudomonas aeruginosa): 64 µg/mL (≈ 219 µM)

SMILES: COc1ccccc1-c1nnc(Cn2cnc3ccccc32)o1
- MIC (Staphylococcus aureus): 16 µg/mL (≈ 52.2 µM)
- MIC (Bacillus subtilis): 16 µg/mL (≈ 52.2 µM)
- MIC (Escherichia coli): 32 µg/mL (≈ 104 µM)
- MIC (Pseudomonas aeruginosa): > 128 µg/mL
- zone of inhibition at 300 µg/disc (Candida albicans): 16 mm
- zone of inhibition at 300 µg/disc (Aspergillus niger): < 10 mm
- zone of inhibition at 300 µg/disc (Aspergillus flavus): < 10 mm

SMILES: c1ccc(-c2nnc(Cn3cnc4ccccc43)o2)cc1
- MIC (Staphylococcus aureus): 16 µg/mL (≈ 57.9 µM)
- MIC (Bacillus subtilis): 16 µg/mL (≈ 57.9 µM)
- MIC (Streptococcus mutans): 32 µg/mL (≈ 116 µM)
- MIC (Escherichia coli): 64 µg/mL (≈ 232 µM)
- MIC (Salmonella typhi): > 128 µg/mL

SMILES: Cc1nc2ccccc2n1Cc1nnc(-c2ccc(Cl)cc2)o1
- MIC (Staphylococcus aureus): 2 µg/mL (≈ 6.16 µM)
- MIC (Bacillus subtilis): 4 µg/mL (≈ 12.3 µM)
- MIC (Streptococcus mutans): 4 µg/mL (≈ 12.3 µM)
- MIC (Escherichia coli): > 128 µg/mL
- zone of inhibition at 300 µg/disc (Candida albicans): 22 mm
- zone of inhibition at 300 µg/disc (Aspergillus niger): 10 mm
- zone of inhibition at 300 µg/disc (Aspergillus flavus): 22 mm

SMILES: CCc1nnc(Cn2c(C)nc3ccccc32)o1
- MIC (Staphylococcus aureus): 4 µg/mL (≈ 16.5 µM)
- MIC (Bacillus subtilis): 8 µg/mL (≈ 33 µM)
- MIC (Streptococcus mutans): 4 µg/mL (≈ 16.5 µM)
- MIC (Escherichia coli): 32 µg/mL (≈ 132 µM)
- MIC (Pseudomonas aeruginosa): > 128 µg/mL
- MIC (Salmonella typhi): 32 µg/mL (≈ 132 µM)
- zone of inhibition at 300 µg/disc (Candida albicans): 16 mm
- zone of inhibition at 300 µg/disc (Aspergillus niger): 10 mm
- zone of inhibition at 300 µg/disc (Aspergillus flavus): 16 mm

SMILES: Clc1ccccc1-c1nnc(Cn2cnc3ccccc32)o1
- MIC (Staphylococcus aureus): 32 µg/mL (≈ 103 µM)
- MIC (Bacillus subtilis): 16 µg/mL (≈ 51.5 µM)
- MIC (Streptococcus mutans): 16 µg/mL (≈ 51.5 µM)
- MIC (Escherichia coli): > 128 µg/mL
- MIC (Salmonella typhi): 32 µg/mL (≈ 103 µM)

SMILES: Cc1nc2ccccc2n1Cc1nnc(-c2ccc(O)cc2)o1
- MIC (Staphylococcus aureus): 8 µg/mL (≈ 26.1 µM)
- MIC (Bacillus subtilis): 8 µg/mL (≈ 26.1 µM)
- MIC (Streptococcus mutans): 4 µg/mL (≈ 13.1 µM)
- MIC (Escherichia coli): > 128 µg/mL
- zone of inhibition at 300 µg/disc (Candida albicans): 22 mm
- zone of inhibition at 300 µg/disc (Aspergillus niger): 16 mm
- zone of inhibition at 300 µg/disc (Aspergillus flavus): 16 mm

SMILES: COc1ccc(-c2nnc(Cn3c(C)nc4ccccc43)o2)cc1
- MIC (Staphylococcus aureus): 2 µg/mL (≈ 6.24 µM)
- MIC (Bacillus subtilis): 8 µg/mL (≈ 25 µM)
- MIC (Streptococcus mutans): 4 µg/mL (≈ 12.5 µM)
- MIC (Escherichia coli): 16 µg/mL (≈ 49.9 µM)
- MIC (Pseudomonas aeruginosa): 64 µg/mL (≈ 200 µM)
- MIC (Salmonella typhi): 16 µg/mL (≈ 49.9 µM)
- zone of inhibition at 300 µg/disc (Candida albicans): 22 mm
- zone of inhibition at 300 µg/disc (Aspergillus niger): 16 mm
- zone of inhibition at 300 µg/disc (Aspergillus flavus): 16 mm

— ChEMBL document CHEMBL1154066, “Synthesis, physicochemical properties and antimicrobial activity of some new benzimidazole derivatives” (2009)
